Assay results published in ChEMBL document CHEMBL5543089, “Discovery of a novel, highly potent EZH2 PROTAC degrader for targeting non-canonical oncogenic functions of EZH2” (Eur J Med Chem, 2024).
Activity calls are given as the source filed them. The rule behind the calls is not given here.

How the values were obtained:
[1] = tested on: MV4-11; assay: Anti-proliferative activity against human MV4-11 cells assessed as cell viability measured after 5 days incubation by CCK-8 assay; format: functional, cell-based; conditions: MV4-11, 120 h
Procedure, shortened: (§1)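 Cells plated at 3,000–10,000 per well and exposed to serial dilutions for 5 days at 37 °C. CCK-8 (1x) was added for 2–4 h, with absorbance read at 450 nm against a 690 nm reference. IC50 was taken from curve fits. Leukemia lines were grown in RPMI-1640, K562 in IMDM and MDA-MB-468 in DMEM, all with 10 % FBS. Values are means ± SD of two biological experiments (three for BT549 and MDA-MB-468).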

[2] = tested on: RS4-11; assay: Anti-proliferative activity against human RS4-11 cells assessed as cell viability measured after 5 days incubation by CCK-8 assay; format: functional, cell-based; conditions: RS4-11, 120 h; procedure, shortened: as §1
[3] = tested on: EOL1; assay: Anti-proliferative activity against human EOL1 cells assessed as cell viability measured after 5 days incubation by CCK-8 assay; format: functional, cell-based; conditions: EOL1, 120 h; procedure, shortened: as §1
[4] = target: T1, von Hippel-Lindau disease tumor suppressor/Histone-lysine N-methyltransferase EZH2 (Homo sapiens, UniProt Q15910+P40337); assay: PROTAC activity at VHL/EZH2 degradation in hMLLr AML cell line EOL1 cells assessed as protein degradation at 0.1 to 1 uM measured after 24 hrs by Western blot analysis; format: cell-based; conditions: dose 0.1-1 µM
T1 sequence (P40337 whole entry, looked up): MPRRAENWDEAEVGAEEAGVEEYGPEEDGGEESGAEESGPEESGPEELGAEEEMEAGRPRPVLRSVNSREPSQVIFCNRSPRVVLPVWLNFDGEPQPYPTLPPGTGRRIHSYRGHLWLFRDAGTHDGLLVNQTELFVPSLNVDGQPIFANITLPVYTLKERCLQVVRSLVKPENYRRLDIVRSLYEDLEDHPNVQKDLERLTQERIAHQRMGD
T1 sequence (Q15910 whole entry, looked up): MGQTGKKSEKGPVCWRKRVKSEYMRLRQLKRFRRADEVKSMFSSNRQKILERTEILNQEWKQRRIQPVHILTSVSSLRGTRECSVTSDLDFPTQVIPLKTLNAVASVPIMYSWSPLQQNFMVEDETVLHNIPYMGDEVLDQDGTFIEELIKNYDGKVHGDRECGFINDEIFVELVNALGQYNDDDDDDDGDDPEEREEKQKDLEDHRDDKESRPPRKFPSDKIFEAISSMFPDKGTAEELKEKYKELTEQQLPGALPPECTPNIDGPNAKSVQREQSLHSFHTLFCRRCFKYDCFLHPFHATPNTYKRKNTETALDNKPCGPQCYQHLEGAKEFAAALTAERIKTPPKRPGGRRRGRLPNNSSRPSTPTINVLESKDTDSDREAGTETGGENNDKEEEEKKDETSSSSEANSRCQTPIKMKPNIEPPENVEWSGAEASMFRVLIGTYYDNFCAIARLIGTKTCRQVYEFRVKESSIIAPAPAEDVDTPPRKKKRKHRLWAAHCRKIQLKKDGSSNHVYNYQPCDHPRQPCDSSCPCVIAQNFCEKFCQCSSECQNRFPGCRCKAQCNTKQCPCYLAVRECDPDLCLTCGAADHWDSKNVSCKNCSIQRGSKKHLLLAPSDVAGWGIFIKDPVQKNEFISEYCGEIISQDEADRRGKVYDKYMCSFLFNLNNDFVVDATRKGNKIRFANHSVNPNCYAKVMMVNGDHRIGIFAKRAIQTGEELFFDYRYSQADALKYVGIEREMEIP
Procedure, shortened: (§2)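 Cells were seeded at 0.5–2 million per well and treated for 24 h, or for the stated times at 300 nM in the time course. Lysis was in RIPA with protease inhibitors; ~10 μg protein was run on SDS-PAGE and blotted to PVDF. Detection used fluorescent immunoblotting for EZH2, EED and SUZ12, with β-actin as loading control. Blots are representative of two biological experiments.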

[5] = target: T1, von Hippel-Lindau disease tumor suppressor/Histone-lysine N-methyltransferase EZH2; assay: PROTAC activity at VHL/EZH2 degradation in hMLLr AML cell line EOL1 cells assessed as protein degradation at 1 uM measured after 24 hrs by Western blot analysis; format: cell-based; procedure, shortened: as §2
[6] = target: T1, von Hippel-Lindau disease tumor suppressor/Histone-lysine N-methyltransferase EZH2; assay: PROTAC activity at VHL/EZH2 degradation in hMLLr AML cell line EOL1 cells assessed as protein degradation at 0.1 uM measured after 24 hrs by Western blot analysis; format: cell-based; procedure, shortened: as §2
[7] = tested on: MDA-MB-468; assay: Anti-proliferative activity against human MDA-MB-468 cells assessed as cell growth inhibition measured after 5 days incubation by CCK-8 assay; format: functional, cell-based; conditions: MDA-MB-468, 120 h; procedure, shortened: as §1
[8] = tested on: BT-549; assay: Anti-proliferative activity against human BT-549 cells assessed as cell growth inhibition measured after 5 days incubation by CCK-8 assay; format: functional, cell-based; conditions: BT-549, 120 h; procedure, shortened: as §1

Row | IC50 [1] [nM] | IC50 [2] [nM] | Activity [4] | SMILES | IC50 [3] [nM] | also measured
1 | 1000 | 1400 |  | CCN(c1cc(-c2ccc(CN3CCN(C(=O)CCCCCCCC(=O)N[C@H](C(=O)N4C[C@H](O)C[C@H]4C(=O)NCc4ccc(-c5scnc5C)cc4)C(C)(C)C)CC3)cc2)cc(C(=O)NCc2c(C)cc(C)[nH]c2=O)c1C)C1CCOCC1 | 420 | 
2 |  |  | Active | CCN(c1cc(-c2ccc(CN3CCN(CCC(=O)NCCCCCCCCC(=O)N[C@H](C(=O)N4C[C@H](O)C[C@H]4C(=O)NCc4ccc(-c5scnc5C)cc4)C(C)(C)C)CC3)cc2)cc(C(=O)NCc2c(C)cc(C)[nH]c2=O)c1C)C1CCOCC1 |  | 
3 |  |  | Active | CCN(c1cc(-c2ccc(CN3CCN(CCC(=O)NCCCCCCCC(=O)N[C@H](C(=O)N4C[C@H](O)C[C@H]4C(=O)NCc4ccc(-c5scnc5C)cc4)C(C)(C)C)CC3)cc2)cc(C(=O)NCc2c(C)cc(C)[nH]c2=O)c1C)C1CCOCC1 |  | 
4 | > 10000 | 4070 |  | CCN(c1cc(-c2ccc(OCCCOCC(=O)N[C@H](C(=O)N3C[C@H](O)C[C@H]3C(=O)NCc3ccc(-c4scnc4C)cc3)C(C)(C)C)cc2)cc(C(=O)NCc2c(C)cc(C)[nH]c2=O)c1C)C1CCOCC1 | 5400 | 
5 |  |  | inactive | CCN(c1cc(-c2ccc(CN3CCN(CCC(=O)NCCCCCC(=O)N[C@H](C(=O)N4C[C@H](O)C[C@H]4C(=O)NCc4ccc(-c5scnc5C)cc4)C(C)(C)C)CC3)cc2)cc(C(=O)NCc2c(C)cc(C)[nH]c2=O)c1C)C1CCOCC1 |  | 
6 |  |  | inactive | CCN(c1cc(-c2ccc(CN3CCN(CCC(=O)NCCCCC(=O)N[C@H](C(=O)N4C[C@H](O)C[C@H]4C(=O)NCc4ccc(-c5scnc5C)cc4)C(C)(C)C)CC3)cc2)cc(C(=O)NCc2c(C)cc(C)[nH]c2=O)c1C)C1CCOCC1 |  | 
7 |  |  |  | CCN(c1cc(-c2ccc(CN3CCN(CCC(=O)NCCCCCCCCCC(=O)N[C@H](C(=O)N4C[C@H](O)C[C@H]4C(=O)NCc4ccc(-c5scnc5C)cc4)C(C)(C)C)CC3)cc2)cc(C(=O)NCc2c(C)cc(C)[nH]c2=O)c1C)C1CCOCC1 |  | Activity [5]: Active; Activity [6]: 100%
8 |  |  |  | CCN(c1cc(-c2ccc(CN3CCOCC3)cc2)cc(C(=O)NCc2c(C)cc(C)[nH]c2=O)c1C)C1CCOCC1 [TAZEMETOSTAT] |  | IC50 [7]: > 2500 nM; IC50 [8]: > 10000 nM
9 | 5500 | 5000 |  | CCN(c1cc(-c2ccc(CN3CCN(CCCCCCCOc4cccc5c4C(=O)N(C4CCC(=O)NC4=O)C5=O)CC3)cc2)cc(C(=O)NCc2c(C)cc(C)[nH]c2=O)c1C)C1CCOCC1 (stereo unspecified) | 3700 | 
10 |  |  | inactive | CCN(c1cc(-c2ccc(CN3CCN(CCC(=O)NCCCCCCC(=O)N[C@H](C(=O)N4C[C@H](O)C[C@H]4C(=O)NCc4ccc(-c5scnc5C)cc4)C(C)(C)C)CC3)cc2)cc(C(=O)NCc2c(C)cc(C)[nH]c2=O)c1C)C1CCOCC1 |  | 
11 | 460 | 650 |  | Cc1cc(C)c(CNC(=O)c2cc(-c3ccc(N4CCN(CCCCCCCCCc5cn(CCOCCOCCOCCOCCOCCOCCNc6cccc7c6C(=O)N(C6CCC(=O)NC6=O)C7=O)nn5)CC4)nc3)cc3c2cnn3C(C)C)c(=O)[nH]1 (stereo unspecified) | 1000 | 
